Measured values gathered from unrelated publications.
Each line is one published result; the experiments were not run side by side.
Target: Serine/threonine-protein kinase pim-2 (PIM2, Homo sapiens, UniProt Q9P1W9)

CSc1nc(C)c(-c2ccnc(Nc3ccc(N4CCOCC4)cc3)c2)[nH]1  inhibition (enzyme activity, inhibitor; 10 µM): -4.8%
CCCOc1ccc(OC)c(F)c1C(=O)c1ccc(C(=O)N[C@@H]2CNC[C@H]2NC(=O)c2ccc3[nH]ncc3c2)cc1  remaining activity (enzyme activity, inhibitor; 10 µM): 101%
CO[C@@H](C)c1c(Nc2ccc([C@H](N(C)C(=O)C3CCS(=O)(=O)CC3)C(F)(F)F)cc2)cnc2cc(Cl)nn12  remaining binding (cell-free assay, competition with immobilised ligand; 1 µM): 100%
CC(C)(C)c1nc2c(s1)c1nc(N)ncc1c1ccc(NS(=O)(=O)c3c(F)cccc3F)c(F)c12  remaining activity (enzyme activity, inhibitor, radiometric; 1 µM): 81%
O=c1nc(-c2ccccn2)sc2ccccc12  remaining binding (binding, competition with immobilised ligand; 1 µM): 97%
COc1cc(Nc2cnc(C#N)c(O[C@H](C)CN(C)C)n2)ncc1-c1cnn(C)c1  remaining activity (enzyme activity, inhibitor, radiometric; 10 µM): 77%
CNC(=O)c1cc(Oc2ccc(NC(=O)Nc3ccc(Cl)c(C(F)(F)F)c3)cc2)ccn1  inhibition (enzyme activity, inhibitor; 0.3 µM): 6%
CCOc1cc(-c2nncn2C)ccc1Nc1ncc2cc(C)nc(NCC(C)(C)C)c2n1  inhibition (enzyme activity, inhibitor, FRET; 1 µM): < 15%
COc1cc(Cl)c(C(=O)N[C@@H](CN[C@H]2CC[C@@H](N)CC2)Cc2ccc(C#N)cc2)cc1-c1ccc(CN[C@H](C)c2ccc(C)cc2)o1  remaining activity (enzyme activity, inhibitor; 1 µM): 92%
N#CCCc1ccc2c(c1)-c1[nH]c3ccc([N+](=O)[O-])cc3c1CC(=O)N2  remaining signal (cell-free assay; 0.5 µM): 104%
FC(F)(F)Oc1cccc(-c2cnc3ccc(-c4ccncc4)nn23)c1  activity vs control (enzyme activity, inhibitor, radiometric; 1 µM): 88%
FC(F)c1nc2ccccc2n1-c1nc(N2CCOCC2)nc(N2CCOCC2)n1  remaining activity (enzyme activity, inhibitor; 10 µM): 92%
O=C(Nc1cnn(-c2csc(C(=O)NC3COC3)c2)c1)Nc1ccccc1Cl  remaining activity (enzyme activity, inhibitor; 5 µM): 96.4%
CC(C)CC(=O)N1CCc2nc(-c3ccc(Br)cc3)nc(N(C)Cc3ccccc3)c2C1  remaining binding (cell-free assay, competition with immobilised ligand; 0.1 µM): 100%
COc1cc2ncnc(Nc3ccc(Oc4ccccc4)cc3C)c2cc1OC  inhibition (enzyme activity, inhibitor; 1 µM): -2%
CS(=O)(=O)Nc1cccc(-c2csc(NC(=O)CSc3nc4nccnc4c(=O)n3CCc3ccccc3)n2)c1  inhibition (enzyme activity, inhibitor; 10 µM): -8%
Cc1cnc(NC2CCOCC2)nc1-n1cnc(C(=O)NC(CN)c2cc(F)cc(Cl)c2)c1 (stereo not shown)  remaining activity (enzyme activity, inhibitor, radiometric; 1 µM): 100%
Cc1ccc(NC(=O)c2ccc(CN3CCN(C)CC3)cc2)cc1Nc1nc(-c2cccnc2)cs1  remaining signal (cell-free assay; 0.5 µM): 118%
CCCS(=O)(=O)Nc1ccc(F)c(C(=O)c2c[nH]c3ncc(-c4ccc(Cl)cc4)cc23)c1F  inhibition (enzyme activity, inhibitor; 1 µM): < 10%
Oc1cccc(-c2nc(N3CCOCC3)c3oc4ncccc4c3n2)c1  remaining activity (enzyme activity, inhibitor; 10 µM): 90%
Cc1cc(NC(=O)c2cccc3cc(-c4cccc5[nH]nc(N)c45)ccc23)ccc1F  activity vs control (enzyme activity, inhibitor; 0.1 µM): 87%
O=C1NC(c2ccccn2)Sc2ccccc21 (stereo not shown)  remaining binding (cell-free assay, competition with immobilised ligand; 1 µM): 88%
COc1cc(/C=C/C(=O)CC(=O)/C=C/c2ccc(O)c(OC)c2)ccc1O  activity vs control (enzyme activity, inhibitor; 1 µM): 74%
CC(=O)N1CCC(c2ccc(C(=O)NC(=N)N)cc2C(F)(F)F)CC1  remaining binding (cell-free assay, competition with immobilised ligand; 1 µM): 100%
Cc1sc(C(=O)NC2COC2)cc1-n1cc(NC(=O)Nc2c(F)cccc2Cl)cn1  remaining activity (enzyme activity, inhibitor; 10 µM): 96.5%
Cc1c(NC(=O)c2cc(C(N)=O)nc3cc(F)ccc23)c(C(F)(F)F)nn1Cc1ccc(C#N)cc1  remaining binding (cell-free assay, competition with immobilised ligand; 1 µM): 94%
CCN(CC)CCNC(=O)c1c(C)[nH]c(/C=C2\C(=O)Nc3ccc(F)cc32)c1C  remaining signal (cell-free assay; 0.5 µM): 97.2%
CNC(=O)c1ccc(Nc2ncc(C(F)(F)F)c(NCc3nccnc3N(C)S(C)(=O)=O)n2)cc1  remaining binding (cell-free assay, competition with immobilised ligand; 0.1 µM): 100%
Nc1nc(Nc2ccccc2)sc1C(=O)c1c(F)cccc1F  remaining activity (enzyme activity, inhibitor; 10 µM): 91%
O=C1Nc2ccc(Cl)cc2C1=Cc1cc(Cl)c(O)c(Cl)c1  remaining signal (cell-free assay; 0.5 µM): 48.6%
CCC(=O)N[C@H]1CC[C@@H](C(=O)N(C)c2ccc(-c3nc4ccccc4o3)cc2)C1  remaining binding (cell-free assay, competition with immobilised ligand; 1 µM): 100%
